Test results taken from ChEMBL document CHEMBL4000159, “Bartolosides E-K from a Marine Coccoid Cyanobacterium” (J Nat Prod, 2016).

How the values were obtained:
Type in all cases: functional, cell-based
T47D = test: Cytotoxicity against human T47D cells assessed as decrease in cell viability after 48 hrs by MTT assay
In short: (§1)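 Cells grown in DMEM Glutamax with 10% FBS, 2.5 μg/mL fungizone, 100 IU/mL penicillin and 100 μg/mL streptomycin. Seeded at 3.3 × 10^4 cells/mL and left 24 h (37 °C, 5% CO2) to adhere. Pure compounds added as dilutions from 50 to 0.003 μg/mL for 48 h. MTT 0.5 mg/mL for 3 h, formazan dissolved in DMSO, absorbance read at 550 nm. Triplicates averaged; IC50 taken from dose–response curves.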

RKO = test: Cytotoxicity against human RKO cells assessed as decrease in cell viability after 48 hrs by MTT assay; in short: as §1
MG-63 = test: Cytotoxicity against human MG63 cells assessed as decrease in cell viability after 48 hrs by MTT assay; details: MG-63, 48 h; in short: as §1

Row | SMILES | IC50 (T47D) [µM] | IC50 (RKO) [µM] | IC50 (MG-63) [µM]
1 | CCCCCCCC(Cl)CCCCCc1cc(O)c(CCCCCC(Cl)CCCCCC)c(O[C@@H]2OC[C@@H](O)[C@H](O)[C@H]2O)c1 (some centres undefined) | 23 | 40 | 22
2 | CCCCCCCCC(Cl)CCCCCc1cc(O)c(CCCCCC(Cl)CCCCCC)c(O[C@@H]2OC[C@@H](O)[C@H](O)[C@H]2O)c1 (some centres undefined) | > 10 | > 10 | > 10
3 | CCCCCCCCCCCc1cc(O)c(CCCCCC(Cl)CCCCCC)c(O[C@@H]2OC[C@@H](O)[C@H](O)[C@H]2O)c1 (some centres undefined) | > 10 | > 10 | > 10
4 | CCCCCCCCCCCCCc1cc(O)c(CCCCCC(Cl)CCCCCC)c(O[C@@H]2OC[C@@H](O)[C@H](O)[C@H]2O)c1 (some centres undefined) | > 10 | > 10 | > 10
5 | CCCCCCC(Cl)CCCCCc1cc(O)c(CCCCCC(Cl)CCCCCC)c(O[C@@H]2OC[C@@H](O)[C@H](O)[C@H]2O)c1 (some centres undefined) | > 10 | > 10 | > 10
6 | CCCCCCCCCC(Cl)CCCCCc1cc(O)c(CCCCCC(Cl)CCCCCC)c(O[C@@H]2OC[C@@H](O)[C@H](O)[C@H]2O)c1 (some centres undefined) | > 10 | > 10 | > 10
7 | CCCCCCC(Cl)CCCCCc1c(O)cc(CCCCCCC(Cl)CCCC)cc1O[C@@H]1OC[C@@H](O)[C@H](O)[C@H]1O (some centres undefined) | 22 | 40 | 39
8 | CCCCCCCC(Cl)(Cl)CCCCCc1cc(O)c(CCCCCC(Cl)CCCCCC)c(O[C@@H]2OC[C@@H](O)[C@H](O)[C@H]2O)c1 (some centres undefined) | 59.8 | > 10 | > 10
